The list is not random: actives were taken first. Their share in the collection is about 2.7%.
MC4R antag cAMP: MC4R antagonists of cAMP signaling, primary screen, cell-based, TR-FRET, antagonist arm of biased-ligand search; Melanocortin receptor 4 (Homo sapiens), P32245; AID 540295, 2011; MC4R-expressing cells, MTII-stimulated cAMP, LANCE TR-FRET; inhibition, % at 6.5 µM; hit rate 0.48% among 360,000;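 active = inhibition above its plate's cutoff, the mean of tested wells on that plate plus 3 SD, cut at about 29% in these data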;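 note: 0% = Melanotan II alone and 100% = Melanotan II plus saturating MCL0020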
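System – human MC4R-expressing U2OS cells · Also added – Melanotan II · Dosing – one concentration, 6.5 µM nominal · Timing – 30-min compound, 1-h challenge, 1-h detection, room temperature · Measured by – Eu-cAMP/anti-cAMP TR-FRET, emission 671 nm · Replicates – singlicate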
PREPL inh: PREPL enzyme inhibitors, primary screen, biochemical, fluorescence polarization | hit rate 0.68% among 320,000 | inhibition, % at 5.96 µM | recombinant PREPL, fluorescence polarization activity-based probe | AID 2751, 2010 | Prolyl endopeptidase-like (Homo sapiens), Q4J6C6; in the data active = inhibition above about 43%;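 note: 0% = enzyme with DMSO and 100% = wells lacking enzyme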
Hep lipid drop: inhibitors of hepatocyte lipid droplet formation, primary screen, imaging, high-throughput imaging, BODIPY stain; AML12 mouse hepatocytes, oleate lipid droplets; AID 1656, 2009; hit rate 0.4% among 240,000; inhibition, % at 6.5 µM;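 active = lipid droplet intensity inhibited by at least 50%, with more than 500 cells counted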
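Material – AML12 mouse liver cells · Also added – oleate loading, 100 µM · Compound dosing – 6.5 µM single-point dosing · Times – overnight treatment with compound plus oleate · Measured by – fluorescence imaging, 20x objective, two fields per well · Read-out – percent inhibition of filter-corrected integrated lipid droplet intensity per well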
m5-HT2A agonist: mouse Htr2a agonists via beta-arrestin recruitment, primary screen, cell-based, luminescence. 5-hydroxytryptamine receptor 2A (Mus musculus), P35363. CHO-K1 mHTR2A beta-arrestin complementation; percent of 30 µM serotonin response. activation, % at 7.6 µM. hit rate 0.66% among 360,000. AID 624169, 2012;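 active = activation above a run cutoff, the mean activation of all tested compounds plus 3 SD, cut at about 14% in these data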;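 note: 0% = plate median of compound wells and 100% = 30 µM serotonin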
MC4R barr agon: MC4R agonists recruiting beta-arrestin, primary screen, cell-based, luminescence, agonist arm of biased-ligand search. U2OS MC4R beta-arrestin complementation; percent of melanotan II response, DMSO zero. activation, % at 8.9 µM. hit rate 0.98% among 360,000. AID 540308, 2011;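 active = activation above a per-plate cutoff, the mean activation of sample wells on that plate plus 3 SD, cut at about 8% in these data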
NTR1 agonist: agonists of human NTR1, primary screen, imaging, U2OS cells, beta-arrestin-GFP, high content; AID 493036, 2011; hit rate 0.17% among 330,000; activation, % at 20 µM; NTR1-U2OS beta-arrestin-GFP spot imaging, agonist mode;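 active = activation at or above 40% of the spot to cytoplasm intensity ratio, with at least 20 cells analyzed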;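 note: 0% = DMSO without peptide and 100% = 100 nM NTR1 peptide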
MC4R barr ag: MC4R beta-arrestin agonists, retest, confirmation, cell-based, luminescence, U2OS | shares compounds with MC4R barr agon | U2OS MC4R beta-arrestin recruitment; scaled DMSO 0%, Melanotan II 100% | activation, % at 8.9 µM | hit rate 31% among 2,400 | AID 602192, 2012;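 active = mean activation across replicates above the hit cutoff set in the earlier primary screen, cut at about 8% in these data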
MOR DOR agonist: agonists of MOR-DOR heterodimerization, counter-screen for MC4R biased agonist project, cell-based, luminescence | shares compounds with MC4R barr agon | U2OS PathHunter beta-arrestin, beta-gal luminescence; percent of deltorphin B response, DMSO zero | activation, % at 9.2 µM | hit rate 5.8% among 2,400 | AID 602194, 2012;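 active = mean activation across replicates exceeds the hit threshold derived in the earlier primary screen, cut at about 18% in these data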;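 note: 100% = deltorphin B at 0.9 µM final and 0% = DMSO alone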
* hit, by the source's call; nt = not tested or not shown.

SMILES	MC4R antag cAMP	PREPL inh	Hep lipid drop	m5-HT2A agonist	MC4R barr agon	NTR1 agonist	MC4R barr ag	MOR DOR agonist
CCCc1cnc(Nc2nc(C(N)Cc3ccc(C(F)(F)F)cc3)cs2)nc1 (stereo unspecified)	27	nt	nt	-2	15*	nt	14*	6
O=C(Nc1cc(Cl)ccc1Cl)c1ccc(OC(=O)c2ccco2)cc1	-1	6	19	2	13*	3	4	7
CN(C)CCNC(=O)c1cccc(-c2cc(NC=O)c3ncc(-c4cccc(C(F)(F)F)c4)n3c2)c1	-6	nt	nt	-9	23*	nt	29*	7
Oc1oc(-c2ccccc2Br)nc1C=Nc1ccc(Br)cn1	2	11	19	0	21*	1	10*	3
O=S(=O)(Nc1ccc(-c2ccccc2)cc1)c1ccccc1	5	nt	nt	-2	14*	nt	6	7
COc1cccc(Nc2nc(C(N)Cc3ccc(Cl)cc3)cs2)n1 (stereo unspecified)	-6	nt	nt	1	15*	nt	8.4*	9
Cc1ccc(OS(=O)(=O)c2ccc(N3C(=O)CCC3=O)cc2)cc1	3	-3	-14	-7	1	0	nt	nt
CCCNC(=O)COC(=O)/C=C/c1ccc(C)o1	-1	0	21	2	-2	1	nt	nt
COc1ccc(NC(C)=O)cc1S(=O)(=O)N1CCN(C/C=C/c2ccccc2)CC1	25	-1	-7	-6	1	-1	nt	nt
COC(=O)c1sc2nc(C)nc(SCC(=O)Nc3sccc3C(N)=O)c2c1C	0	2	nt	11	19*	7	8	5
CCOc1ccc(NC(=O)Nc2ccc3nsnc3c2)cc1	-4	17	-28	-3	1	0	nt	nt
Cc1cc(C)c2sc(N(CCN(C)C)C(=O)c3c(F)cccc3F)nc2c1	8	-7	-6	-8	0	1	nt	nt
Cc1cccn2c(=O)nc(SCC(=O)NCCc3ccccc3)nc12	8	11	nt	8	-2	3	nt	nt
CC(C)(C)c1nn(-c2ccccc2)c2[nH]c(=O)c(CNCc3ccc4c(c3)OCO4)cc12	6	3	5	-1	16*	4	14*	10
CC(=O)c1cccc(NC(=S)NC(=O)c2ccc(C)cc2Cl)c1	0	-10	4	3	-2	0	nt	nt
CCc1ccc(/C=C2/C(=O)N(c3ccccc3)C(=S)N2CC(=O)OC)s1	4	2	12	2	10*	20	7	6
O=C(NCc1ccc(C(F)(F)F)cc1)C1CC(c2ccc(C(F)(F)F)cc2)=NO1 (stereo unspecified)	-7	-23	nt	3	12*	6	2	7
c1ccc(COc2ncnc3c2ncn3CCCNCC(c2ccccc2)c2ccccc2)cc1	6	nt	nt	-2	13*	nt	11*	30*
CCOc1cccc(C=NNc2ccc(S(=O)(=O)Nc3ccccc3C(=O)O)cc2[N+](=O)[O-])c1O	2	27	nt	-3	-2	2	nt	nt
COc1ccc(-c2ccc(C#N)c(SCC(=O)NCc3ccco3)n2)cc1OC	-4	10	-18	-1	16*	0	-1	7
O=C(COC(=O)C1CCCN1C(=O)C12CC3CC(CC(C3)C1)C2)c1ccc(Br)cc1 (stereo unspecified)	0	2	0	-3	14*	6	5	3
COc1ccc(-c2nnc3sc(COc4ccccc4)nn23)cc1	3	-17	nt	3	1	1	nt	nt
CN1CCC(=NNC(=O)CN(c2cccc([N+](=O)[O-])c2)S(=O)(=O)c2ccccc2)CC1	14	-24	nt	-2	0	0	nt	nt
O=C(O)c1ccc(C(=O)Nc2cccc3ccccc23)c(C(=O)O)c1	12	nt	0	-1	-1	-1	nt	nt
COc1ccc(-c2csc(NC(=O)c3ccccc3NS(=O)(=O)c3ccc(C)cc3)n2)cc1	15	21	-60	14	3	11	nt	nt
SMILES	MC4R antag cAMP	PREPL inh	Hep lipid drop	m5-HT2A agonist	MC4R barr agon	NTR1 agonist	MC4R barr ag	MOR DOR agonist
Cc1cc(C)nc(Nc2nc(C(N)Cc3ccc(Cl)cc3)cs2)n1 (stereo unspecified)	-8	nt	nt	1	9.8*	nt	28*	13
NC(=O)CC(NC(=O)Cc1ccc(Br)cc1)c1ccc(NC2CCCCCCC2)c([N+](=O)[O-])c1 (stereo unspecified)	8	nt	nt	8	11*	nt	6	1
COc1ccc(S(=O)(=O)N(C)CC(=O)Nc2ccc(C(N)=O)cc2)cc1OC	12	7	16	4	-1	0	nt	nt
Cc1ccsc1C(=O)OCC(=O)NCc1ccc(Cl)cc1	-3	-3	nt	-3	1	0	nt	nt
Cc1cccc(NC(=O)CCS(=O)(=O)c2ccc3nc(C)sc3c2)c1	15	nt	nt	-3	-1	nt	nt	nt
CCOC(=O)c1c(NC(=S)Nc2ccc(F)cc2)sc2c1CCC2	4	6	4	0	11*	13	8.5*	4
CS(=O)(=O)N1CCN(C(=O)Cc2ccccc2Cl)CC1	0	8	5	1	0	0	nt	nt
CCOC(=O)c1ccccc1NC(=O)COC(=O)C(CCSC)NC(=O)COc1ccccc1 (stereo unspecified)	17	4	nt	2	-3	4	nt	nt

Assay outcomes (PubChem)
